This passage reports Ki and Ratio results from ChEMBL document CHEMBL1128667 (J Med Chem, 1995).

For experiment [1], the target named is Delta-type opioid receptor (Rattus norvegicus, UniProt P33533). Description: Ability to inhibit [3H]DADLE binding to rat brain delta receptor. Summed up:
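[3H]DADLE (1.7-2.5 nM) on rat brain membranes, 3-4 h at 25 °C in 10 mM Tris-HCl pH 7.4 with 100 mM choline chloride, 3 mM MnCl2, 100 nM DAMGO blocking μ sites, and protease inhibitors. Nonspecific with 20 μM levallorphan. 8–10 concentrations, run twice; dilutions in Tris/1 mg/mL BSA. IC50 and slope factor from curve fitting.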

The next experiment addresses Mu-type opioid receptor (Rattus norvegicus, UniProt P33535). Description: Ability to inhibit [3H]DAMGO binding to rat brain Opioid receptor mu 1. Summed up: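 Rat brain membranes labelled with [3H]DAMGO (1-3 nM), 4 h at 25 °C in 50 mM Tris-HCl pH 7.4 with protease inhibitor cocktail. Nonspecific with 20 μM levallorphan. 8–10 concentrations, run twice; dilutions in Tris with 1 mg/mL BSA, 1 mM stocks in Tris containing 10% DMSO/5% Emulphor. IC50 and slope factor from curve fitting.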

Experiment [2] deals with Kappa-type opioid receptor (Cavia porcellus, UniProt P41144). Description: Ability to inhibit [3H]U-69593 binding to guinea pig Opioid receptor kappa 1. Summed up: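 Guinea pig brain membranes depleted of μ and δ sites by BIT/FIT pretreatment, labelled with [3H]U69,593 (1.2-2.3 nM), 4-6 h at 25 °C in 50 mM Tris-HCl pH 7.4 with protease inhibitors and 1 μg/mL captopril. Nonspecific with 1 μM U69,593. 8–10 concentrations, run twice; IC50 and slope factor from curve fitting.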

Experiment [3] concerns the target Sigma 2 receptor. Description: Ability to inhibit [3H](+)-DTG binding to rat liver Sigma receptor type 2 in presence of dextrallorphan. In a few lines:
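Rat liver membranes (male Sprague–Dawley, 150–200 g; Tris/sucrose homogenisation, differential centrifugation, 25 °C preincubation). 160 μg protein with 5 nM [3H]DTG plus 1 μM dextrallorphan to mask σ1, 50 mM Tris-HCl pH 8.0, 120 min at 25 °C. Nonspecific with 10 μM haloperidol. Filtration. 12 concentrations (0.05–10 000 or 0.5–100 000 nM); Ki via Cheng–Prusoff with Scatchard Kd; 2–3 experiments in duplicate, ±SEM.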

The test system of experiment [4] is Sigma 2 receptor. Description: Ratio of binding affinity towards guinea-pig brain […] receptor to rat liver sigma-2 receptor.
The nature of experiment [5]: Ability to inhibit [3H](+)-pentazocine binding to guinea pig brain Sigma receptor type 1.

Sequence of Kappa-type opioid receptor (P41144 whole entry): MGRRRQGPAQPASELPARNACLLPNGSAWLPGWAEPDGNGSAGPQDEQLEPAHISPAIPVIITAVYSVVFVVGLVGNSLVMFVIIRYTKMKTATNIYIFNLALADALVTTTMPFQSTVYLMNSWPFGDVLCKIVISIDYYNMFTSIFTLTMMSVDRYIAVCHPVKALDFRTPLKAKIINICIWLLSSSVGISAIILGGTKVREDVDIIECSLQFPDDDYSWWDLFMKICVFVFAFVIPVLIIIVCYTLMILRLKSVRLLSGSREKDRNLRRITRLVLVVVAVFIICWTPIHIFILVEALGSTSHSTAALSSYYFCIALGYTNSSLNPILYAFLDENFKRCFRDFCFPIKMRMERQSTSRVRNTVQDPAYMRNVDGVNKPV
Sequence of Delta-type opioid receptor (P33533 whole entry): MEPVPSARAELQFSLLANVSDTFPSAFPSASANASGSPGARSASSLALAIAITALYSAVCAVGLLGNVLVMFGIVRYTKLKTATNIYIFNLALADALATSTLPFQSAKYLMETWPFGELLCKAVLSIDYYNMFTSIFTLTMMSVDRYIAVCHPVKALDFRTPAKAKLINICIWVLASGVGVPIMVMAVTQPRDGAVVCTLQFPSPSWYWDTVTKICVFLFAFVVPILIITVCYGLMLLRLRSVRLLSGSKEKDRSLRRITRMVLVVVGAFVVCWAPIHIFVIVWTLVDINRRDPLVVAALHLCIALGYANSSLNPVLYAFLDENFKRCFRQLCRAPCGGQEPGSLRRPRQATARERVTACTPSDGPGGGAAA
Sequence of Mu-type opioid receptor (P33535 whole entry): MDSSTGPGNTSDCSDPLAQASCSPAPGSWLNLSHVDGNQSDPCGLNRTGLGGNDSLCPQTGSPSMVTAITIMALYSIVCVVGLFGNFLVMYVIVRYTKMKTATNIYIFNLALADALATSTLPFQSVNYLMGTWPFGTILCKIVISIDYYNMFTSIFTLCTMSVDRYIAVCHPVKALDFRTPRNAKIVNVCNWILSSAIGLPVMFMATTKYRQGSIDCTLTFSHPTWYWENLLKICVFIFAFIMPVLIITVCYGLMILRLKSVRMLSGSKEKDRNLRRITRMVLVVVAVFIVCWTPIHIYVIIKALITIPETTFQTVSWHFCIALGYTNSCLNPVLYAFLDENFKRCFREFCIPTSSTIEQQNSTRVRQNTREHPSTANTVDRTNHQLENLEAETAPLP

Usually Ki stands for the dissociation constant of the complex between target and ligand, obtained from inhibition or displacement. Turning to `CN1CCC2(c3cccc(O)c3)CC(=O)/C(=C/c3ccc4ccccc4c3)C1C2` (stereo not drawn), the Ki in experiment [1] is 0.142 µM; on Mu-type opioid receptor, 0.0022 µM; in experiment [2], over 0.5 µM; on Sigma 2 receptor [3], 0.0802 µM. Besides, the Ratio with Sigma 2 receptor [4] stood at 0.21.

For the compound `CN1CCC2(c3cccc(O)c3)CC(=O)/C(=C/c3cccc(I)c3)C1C2` (stereo not drawn), the Ki in experiment [1] was 0.141 µM; on Mu-type opioid receptor it was 0.0091 µM; in experiment [2], over 0.5 µM; on Sigma 2 receptor [3] it was 0.024 µM. Also, the Ratio in the experiment on Sigma 2 receptor [4] was 68.

For the compound `CN1CCC2(c3cccc(O)c3)CC(=O)/C(=C/C3CC3)C1C2` (stereo not drawn), the Ki in experiment [1] is over 1 µM; at Mu-type opioid receptor, 0.0112 µM; in experiment [2], over 0.5 µM; on Sigma 2 receptor [3], 0.356 µM. The Ratio with Sigma 2 receptor [4] is 0.18.

For `COc1cccc(C23CCN(C)C(C2)/C(=C\c2ccccc2)C(=O)C3)c1` (single isomer, unassigned; (+)) [listing 1 of 2 here], the Ki in experiment [2] is over 0.5 µM; on Sigma 2 receptor [3], 0.052 µM.

With `CN1CCC2(c3cccc(O)c3)CC(=O)/C(=C/c3ccccc3)C1C2` (single isomer, unassigned; (+)) [listing 1 of 2 here], the Ki worked out at 0.735 µM in experiment [1], 0.0376 µM at Mu-type opioid receptor, 1.09 µM in experiment [2] and 0.0165 µM at Sigma 2 receptor [3].

`COc1ccc(/C=C2/C(=O)CC3(c4cccc(O)c4)CCN(C)C2C3)cc1` (single isomer, unassigned; (+)) [listing 1 of 2 here]: the Ki was 0.127 µM in experiment [1], 0.0039 µM at Mu-type opioid receptor, over 0.5 µM in experiment [2] and 0.0216 µM on Sigma 2 receptor [3].

Take `COc1cccc(/C=C2/C(=O)CC3(c4cccc(O)c4)CCN(C)C2C3)c1` (single isomer, unassigned; (+)) [listing 1 of 2 here]: the Ki in experiment [1] is 0.175 µM; on Mu-type opioid receptor, 0.0126 µM; on Sigma 2 receptor [3], 0.0382 µM.

As for `CN1CCC2(c3cccc(O)c3)CC(=O)/C(=C/c3ccc(I)cc3)C1C2` (single isomer, unassigned; (+)), the Ki was 0.321 µM in experiment [1], 0.0267 µM at Mu-type opioid receptor, over 1 µM in experiment [2] and 0.0526 µM on Sigma 2 receptor [3]. Besides, the Ratio with Sigma 2 receptor [4] came to 32.

With `CN1CCC2(c3cccc(O)c3)CC(=O)/C(=C/c3ccc(Cl)c(Cl)c3)C1C2` (single isomer, unassigned; (+)), the Ki in experiment [1] stood at 0.271 µM; on Mu-type opioid receptor it was 0.0045 µM; at Sigma 2 receptor [3], 0.0134 µM.

As for `CN1CCC2(c3cccc(O)c3)CC(=O)CC1C2` (single isomer, unassigned; (+)), the Ki in experiment [1] was determined as 0.505 µM; on Mu-type opioid receptor, 0.0355 µM; in experiment [2], 2.54 µM.

On to `CN1CCC2(c3cccc(O)c3)CC(=O)/C(=C/c3ccccc3)C1C2` (single isomer, unassigned; (+)) [listing 2 of 2 here], for which the Ratio in the experiment on Sigma 2 receptor [4] came to 79.

Turning to `COc1ccc(/C=C2/C(=O)CC3(c4cccc(O)c4)CCN(C)C2C3)cc1` (single isomer, unassigned; (+)) [listing 2 of 2 here], the Ratio in the experiment with Sigma 2 receptor [4] worked out at 88.

For the compound `COc1cccc(/C=C2/C(=O)CC3(c4cccc(O)c4)CCN(C)C2C3)c1` (single isomer, unassigned; (+)) [listing 2 of 2 here], the Ratio in the experiment with Sigma 2 receptor [4] was 157.

For the compound `COc1cccc(C23CCN(C)C(C2)/C(=C\c2ccccc2)C(=O)C3)c1` (single isomer, unassigned; (+)) [listing 2 of 2 here], the Ratio in the experiment with Sigma 2 receptor [4] was 2.8.

`CN1CCC2(c3cccc(O)c3)CC(=O)/C(=C/c3ccc(Cl)cc3)C1C2` (single isomer, unassigned; (-)) [listing 1 of 2 here]: the Ki in experiment [1] was over 0.5 µM; on Mu-type opioid receptor it was 0.0482 µM; in experiment [2], over 0.5 µM; at Sigma 2 receptor [3] it was 0.0265 µM.

With `COc1ccc(/C=C2/C(=O)CC3(c4cccc(O)c4)CCN(C)C2C3)cc1` (single isomer, unassigned; (-)) [listing 1 of 2 here], the figures for the Ki (in experiment [1]; on Mu-type opioid receptor; at Sigma 2 receptor [3]) were over 0.5 µM, 0.027 µM and 0.0813 µM, respectively.

`COc1cccc(/C=C2/C(=O)CC3(c4cccc(O)c4)CCN(C)C2C3)c1` (single isomer, unassigned; (-)) [listing 1 of 2 here]: the figures for the Ki (in experiment [1]; on Mu-type opioid receptor; at Sigma 2 receptor [3]) were over 0.4 µM, 0.0314 µM and 0.0463 µM, respectively.

`CN1CCC2(c3cccc(O)c3)CC(=O)/C(=C/c3ccc(Cl)c(Cl)c3)C1C2` (single isomer, unassigned; (-)): the Ki in experiment [1] was over 0.5 µM; on Mu-type opioid receptor it was 0.0451 µM; at Sigma 2 receptor [3], 0.0355 µM.

As for `CN1CCC2(c3cccc(O)c3)CC(=O)/C(=C/c3ccc(Cl)cc3)C1C2` (single isomer, unassigned; (-)) [listing 2 of 2 here], in the experiment on Sigma 2 receptor [4], the Ratio was 0.69.

Regarding `COc1ccc(/C=C2/C(=O)CC3(c4cccc(O)c4)CCN(C)C2C3)cc1` (single isomer, unassigned; (-)) [listing 2 of 2 here], the Ratio with Sigma 2 receptor [4] is 0.1.

`COc1cccc(/C=C2/C(=O)CC3(c4cccc(O)c4)CCN(C)C2C3)c1` (single isomer, unassigned; (-)) [listing 2 of 2 here]: the Ratio in the experiment on Sigma 2 receptor [4] was 0.12.

Consider `CN1CCC2(c3cccc(O)c3)CC(=O)/C(=C/c3ccccc3)C1C2` (stereo in doubt; 2) [listing 1 of 2 here], for which the Ki at Sigma 2 receptor [3] turned out to be 0.037 µM; in experiment [5], 0.0233 µM.

For the compound `CN1CCC2(c3cccc(O)c3)CC(=O)/C(=C/c3ccccc3)C1C2` (stereo in doubt; 2) [listing 2 of 2 here], the Ratio in the experiment on Sigma 2 receptor [4] was found to be 0.63.

As to `CN1CCC2(c3cccc(O)c3)CC(=O)/C(=C/c3ccc(Cl)c(Cl)c3)C1C2` (stereo in doubt; 3), the Ki on Sigma 2 receptor [3] amounted to 0.0718 µM; in experiment [5] it was 0.0653 µM.

On to `COc1ccc(/C=C2/C(=O)CC3(c4cccc(O)c4)CCN(C)C2C3)cc1` (stereo in doubt; 4) [listing 1 of 2 here], for which the Ki was determined as 0.0071 µM in experiment [1], 0.0041 µM on Mu-type opioid receptor and 0.035 µM at Sigma 2 receptor [3].

For the compound `COc1ccc(/C=C2/C(=O)CC3(c4cccc(O)c4)CCN(C)C2C3)cc1` (stereo in doubt; 4) [listing 2 of 2 here], in the experiment with Sigma 2 receptor [4], the Ratio was 0.53.

Turning to `CN1CCC2(c3cccc(O)c3)CC(=O)/C(=C/c3ccc(Cl)cc3)C1C2` (stereo in doubt; 5) [listing 1 of 2 here], the Ki in experiment [1] is over 1 µM; on Mu-type opioid receptor it was 0.0216 µM; on Sigma 2 receptor [3] it was 0.0095 µM.

With `CN1CCC2(c3cccc(O)c3)CC(=O)/C(=C/c3ccc(Cl)cc3)C1C2` (stereo in doubt; 5) [listing 2 of 2 here], the Ratio with Sigma 2 receptor [4] turned out to be 4.

`COc1cccc(/C=C2/C(=O)CC3(c4cccc(O)c4)CCN(C)C2C3)c1` (stereo in doubt; 6) [listing 1 of 2 here]: the Ki in experiment [1] is over 0.4 µM; at Mu-type opioid receptor, 0.0118 µM; in experiment [2], over 0.5 µM; on Sigma 2 receptor [3], 0.0443 µM.

For `COc1cccc(/C=C2/C(=O)CC3(c4cccc(O)c4)CCN(C)C2C3)c1` (stereo in doubt; 6) [listing 2 of 2 here], in the experiment with Sigma 2 receptor [4], the Ratio amounted to 0.18.

Consider `CN1CCC2(c3cccc(O)c3)CC(=O)/C(=C/c3cccc(Cl)c3)C1C2` (stereo in doubt; 7) [listing 1 of 2 here], for which the Ki was 0.222 µM in experiment [1], 0.0232 µM at Mu-type opioid receptor, 0.246 µM in experiment [2] and 0.0345 µM at Sigma 2 receptor [3].

In the case of `CN1CCC2(c3cccc(O)c3)CC(=O)/C(=C/c3cccc(Cl)c3)C1C2` (stereo in doubt; 7) [listing 2 of 2 here], the Ratio in the experiment with Sigma 2 receptor [4] came to 1.5.

Turning to `COc1cccc(C23CCN(C)C(C2)/C(=C\c2ccccc2)C(=O)C3)c1` (stereo in doubt; 10) [listing 1 of 2 here], the Ki in experiment [1] was over 0.5 µM; on Mu-type opioid receptor it was over 0.25 µM; in experiment [2], over 1 µM; on Sigma 2 receptor [3], 0.0817 µM; in experiment [5] it was 0.138 µM.

In the case of `COc1cccc(C23CCN(C)C(C2)/C(=C\c2ccccc2)C(=O)C3)c1` (stereo in doubt; 10) [listing 2 of 2 here], in the experiment with Sigma 2 receptor [4], the Ratio is 1.7.

For the compound `CN1CCC2(c3cccc(O)c3)CC(=O)/C(=C/c3ccc(Cl)cc3)C1C2` (stereo in doubt; (+)-5) [listing 1 of 2 here], the figures for the inhibition constant Ki (in experiment [1]; at Mu-type opioid receptor; at Sigma 2 receptor [3]) were 0.336 µM, 0.0064 µM and 0.0064 µM, respectively.

`CN1CCC2(c3cccc(O)c3)CC(=O)/C(=C/c3ccc(Cl)cc3)C1C2` (stereo in doubt; (+)-5) [listing 2 of 2 here]: the Ratio in the experiment with Sigma 2 receptor [4] amounted to 119.

With `CN1CCC2(c3cccc(O)c3)CC(=O)/C(=C/c3cccc(Cl)c3)C1C2` (stereo in doubt; (+)-7) [listing 1 of 2 here], the Ki in experiment [1] was 0.217 µM; on Mu-type opioid receptor it was 0.0118 µM; in experiment [2], over 0.5 µM; on Sigma 2 receptor [3], 0.0224 µM.

Consider `CN1CCC2(c3cccc(O)c3)CC(=O)/C(=C/c3cccc(Cl)c3)C1C2` (stereo in doubt; (+)-7) [listing 2 of 2 here], for which the Ratio with Sigma 2 receptor [4] stood at 138.

Consider `CN1CCC2(c3cccc(O)c3)CC(=O)CC1C2` (stereo in doubt; (-)-1), for which the Ki on Sigma 2 receptor [3] is 0.025 µM.

Turning to `CN1CCC2(c3cccc(O)c3)CC(=O)/C(=C/c3ccccc3)C1C2` (stereo in doubt; (-)-2) [listing 1 of 2 here], the Ki in experiment [1] amounted to 1.99 µM; at Mu-type opioid receptor, 0.392 µM; in experiment [2], 0.889 µM; at Sigma 2 receptor [3] it was 0.154 µM.

For `CN1CCC2(c3cccc(O)c3)CC(=O)/C(=C/c3ccccc3)C1C2` (stereo in doubt; (-)-2) [listing 2 of 2 here], the Ratio in the experiment with Sigma 2 receptor [4] worked out at 0.06.

For the compound `CN1CCC2(c3cccc(O)c3)CC(=O)/C(=C/c3cccc(Cl)c3)C1C2` (stereo in doubt; (-)-7) [listing 1 of 2 here], the Ki in experiment [1] is 0.386 µM; on Mu-type opioid receptor it was 0.0476 µM; in experiment [2], over 0.5 µM; at Sigma 2 receptor [3] it was 0.123 µM.

On to `CN1CCC2(c3cccc(O)c3)CC(=O)/C(=C/c3cccc(Cl)c3)C1C2` (stereo in doubt; (-)-7) [listing 2 of 2 here], for which the Ratio in the experiment with Sigma 2 receptor [4] came to 0.25.
